The target in series [1] is T1, C-C chemokine receptor type 2 (Homo sapiens, UniProt P41597). As to the kind of experiment: Displacement of [125I]MCP-1 from CCR2 in human PMBC. On the technique in general: Loss of bound radioactivity is the signal in a displacement assay; it reports binding, not function.
Target sequence in this assay (P41597 whole entry): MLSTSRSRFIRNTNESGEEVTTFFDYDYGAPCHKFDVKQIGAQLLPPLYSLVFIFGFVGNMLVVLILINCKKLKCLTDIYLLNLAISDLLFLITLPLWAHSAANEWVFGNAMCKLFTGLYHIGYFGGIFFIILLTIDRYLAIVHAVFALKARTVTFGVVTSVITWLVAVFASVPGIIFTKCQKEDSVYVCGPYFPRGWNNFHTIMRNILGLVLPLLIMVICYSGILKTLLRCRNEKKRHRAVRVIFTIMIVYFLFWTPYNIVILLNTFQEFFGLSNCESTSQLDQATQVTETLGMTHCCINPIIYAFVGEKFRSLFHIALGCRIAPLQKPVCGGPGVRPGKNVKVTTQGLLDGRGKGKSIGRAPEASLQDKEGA
In series [2] the target is T1, C-C chemokine receptor type 2. As to the kind of experiment: Displacement of [125I]MCP-1 from CCR2 in human PMBC up to 2400 nM. The method in brief: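 Competition binding against [¹²⁵I]MCP-1 using human peripheral blood mononuclear cells at room temperature. IC50 typically given as the mean of two determinations (± standard deviation).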
Target sequence in this assay (P41597 whole entry, looked up): as the sequence (P41597 whole entry) above
A short description of series [3]: Metabolic stability of the compound in human liver microsomes assessed as compound remaining at 0.5 uM aftet 10 mins. It counts as ADME, Microsome. Particulars: read-out: Stability. An outline of the steps: (§1)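 Test compound at 0.5 μM initial concentration incubated 10 min with human, rat or mouse liver microsomes. Stability expressed as percentage of parent compound remaining at the end of incubation.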
In general terms: Liver microsomes are a subcellular fraction often used to study metabolism.

A short description of series [4]: Metabolic stability of the compound in rat liver microsomes assessed as compound remaining at 0.5 uM aftet 10 mins. It counts as ADME, Microsome. Particulars: read-out: Stability. An outline of the steps: as §1
The nature of series [5]: Metabolic stability of the compound in mouse liver microsomes assessed as compound remaining at 0.5 uM aftet 10 mins. It counts as ADME, Microsome. The following applies: read-out: Stability. An outline of the steps:
as §1

The target in series [6] is C-C chemokine receptor type 5 (Homo sapiens, UniProt P51681). As to the kind of experiment: Displacement of [125I]MIP-1beta from CCR5.
Chain of C-C chemokine receptor type 5 (P51681 whole entry): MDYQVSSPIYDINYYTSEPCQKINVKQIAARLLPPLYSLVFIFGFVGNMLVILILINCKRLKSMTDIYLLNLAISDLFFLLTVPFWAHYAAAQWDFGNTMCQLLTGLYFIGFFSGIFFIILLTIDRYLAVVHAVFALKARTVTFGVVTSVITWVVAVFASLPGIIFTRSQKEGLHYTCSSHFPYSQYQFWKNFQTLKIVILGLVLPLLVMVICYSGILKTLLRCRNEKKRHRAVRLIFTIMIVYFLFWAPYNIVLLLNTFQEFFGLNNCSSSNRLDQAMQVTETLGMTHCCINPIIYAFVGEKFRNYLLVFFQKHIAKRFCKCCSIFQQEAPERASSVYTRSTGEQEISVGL
The target of series [7] is T1, C-C chemokine receptor type 2. As to the kind of experiment: Displacement of [125I]MCP-1 from CCR2 in human THP1 cells. The series is classed as cell-based, THP-1. An outline of the steps:
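Competition binding against [¹²⁵I]MCP-1 using THP-1 cells in place of peripheral blood mononuclear cells. IC50 typically given as the mean of two determinations.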
Target sequence in this assay (P41597 whole entry): as the sequence (P41597 whole entry) above

The species named for another series is Homo sapiens. As to the kind of experiment: Selectivity ratio of IC50 for CCR5 to IC50 for human CCR2.

pIC50: −log10 of the molar value. Activity calls are given as the source filed them. The calls are words filed in the database; no cut-off is given here.

`CC(C)N(C)[C@@H]1CC[C@H](NC(=O)CNC(=O)c2cccc(C(F)(F)F)c2)C[C@@H]1CS(=O)(=O)c1ccccc1`: the pIC50 in series [1] was 7.10.
Still for that read-out and setting: in the case of `CC(C)N[C@@H]1CC[C@H](NC(=O)CNC(=O)c2cccc(C(F)(F)F)c2)[C@H](CS(=O)(=O)c2ccccc2)C1` it was 8.28; in that of `N[C@@H]1CC[C@H](NC(=O)CNC(=O)c2cccc(C(F)(F)F)c2)C[C@H]1CS(=O)(=O)c1ccccc1`, 5.43.
Still for that read-out and setting: in the case of `CC(C)N[C@@H]1CC[C@H](NC(=O)CNC(=O)c2cccc(C(F)(F)F)c2)C[C@H]1CS(=O)(=O)c1ccccc1` it was 6.51.
`CC(C)N(C)[C@@H]1CC[C@H](NC(=O)CNC(=O)c2cccc(C(F)(F)F)c2)C[C@H]1CS(=O)(=O)c1ccccc1` had a pIC50 in series [1] of 5.54. Compared with the last compound, the pIC50 is 0.97 log units lower.
Still for that read-out and setting: next, `N[C@H]1CC[C@@H](NC(=O)CNC(=O)c2cccc(C(F)(F)F)c2)CC1`: 5.39.
The same measure, in the same setting: next, `CC(C)N[C@H]1CC[C@@H](NC(=O)CNC(=O)c2cccc(C(F)(F)F)c2)CC1`: 6.24; `CC(C)N(C)[C@H]1CC[C@@H](NC(=O)CNC(=O)c2cccc(C(F)(F)F)c2)CC1`: 7.14.
Take `CC(C)N(C)[C@H]1CC[C@@H](NC(=O)CNC(=O)c2cccc(C(F)(F)F)c2)C[C@H]1CS(=O)(=O)c1ccccc1`: the inhibition result in series [2] was “inactive”.
For `CN(C)[C@@H]1CC[C@H](NC(=O)CNC(=O)c2cccc(C(F)(F)F)c2)C[C@@H]1CS(=O)(=O)c1ccccc1` (racemic), the remaining at 10 min, 0.5 µM in series [3] was 4.4%; in series [4] it was 3.9%; in series [5], 4.3%. Besides, the negative-log IC50 (pIC50) in series [1] is 6.89.
As to `CCCN(C)[C@@H]1CC[C@H](NC(=O)CNC(=O)c2cccc(C(F)(F)F)c2)C[C@@H]1CS(=O)(=O)c1ccccc1` (racemic), the pIC50 in series [1] is 6.43.
In series [1], `O=C(CNC(=O)c1cccc(C(F)(F)F)c1)N[C@H]1CC[C@@H](N2CCCCC2)[C@@H](CS(=O)(=O)c2ccccc2)C1` (racemic) had a negative logarithm of the IC50 (pIC50) of 6.47.
On to `N[C@@H]1CC[C@H](NC(=O)CNC(=O)c2cc(C(F)(F)F)ccc2NC(=O)N2CCC2)C[C@@H]1CS(=O)(=O)c1ccccc1` (racemic), for which the figures for the remaining at 10 min, 0.5 µM in series [3], in series [4] and in series [5] were 70%, 71% and 87%, respectively. The negative logarithm of the IC50 (pIC50) in series [6] is 5.14.
Turning to `CCN[C@@H]1CC[C@H](NC(=O)CNC(=O)c2cc(C(F)(F)F)ccc2NC(=O)N2CCC2)C[C@@H]1CS(=O)(=O)c1ccccc1` (racemic), in series [7], the pIC50 was 7.92.
With `CC(C)N[C@@H]1CC[C@H](NC(=O)CNC(=O)c2cc(C(F)(F)F)ccc2NC(=O)N2CCC2)C[C@@H]1CS(=O)(=O)c1ccccc1` (racemic), the negative logarithm of the IC50 (pIC50) is 8.18 in series [7] and 6.09 in series [6]. For the same compound, the Ratio IC50 in the series listed under Homo sapiens was greater than 100.
Turning to `CC(C)N(C)[C@@H]1CC[C@H](NC(=O)CNC(=O)c2cc(C(F)(F)F)ccc2NC(=O)N2CCC2)C[C@@H]1CS(=O)(=O)c1ccccc1` (racemic), in series [7], the negative-log IC50 (pIC50) is 7.47.
Compound `CC(C)N(C)[C@@H]1CC[C@H](NC(=O)CNC(=O)c2cccc(C(F)(F)F)c2)C[C@@H]1CS(=O)(=O)c1ccccc1` (racemic) gave a pIC50 in series [7] of 7.05.
`N[C@@H]1CC[C@H](NC(=O)CNC(=O)c2cccc(C(F)(F)F)c2)[C@H](CS(=O)(=O)c2ccccc2)C1` (racemic) had a pIC50 in series [1] of 7.43.
With `N[C@@H]1CC[C@H](NC(=O)CNC(=O)c2cccc(C(F)(F)F)c2)C[C@@H]1CS(=O)(=O)c1ccccc1` (racemic), the remaining at 10 min, 0.5 µM in series [3] was 100%; in series [4] it was 57%; in series [5], 96%. For the same compound, in series [1], the pIC50 was 7.23.
For `CC(C)N[C@@H]1CC[C@H](NC(=O)CNC(=O)c2cccc(C(F)(F)F)c2)C[C@@H]1CS(=O)(=O)c1ccccc1` (racemic), in that order: 4.4%, 0.9%, 9.6% and 7.92.
As for `CN[C@@H]1CC[C@H](NC(=O)CNC(=O)c2cccc(C(F)(F)F)c2)C[C@@H]1CS(=O)(=O)c1ccccc1` (racemic), the pIC50 in series [1] was 6.74.
On to `CCN[C@@H]1CC[C@H](NC(=O)CNC(=O)c2cccc(C(F)(F)F)c2)C[C@@H]1CS(=O)(=O)c1ccccc1` (racemic), for which the remaining at 10 min, 0.5 µM in series [3] amounted to 24%; in series [4], 23%; in series [5], 25%. Further, in series [1], the pIC50 is 7.57.
For `CCCN[C@@H]1CC[C@H](NC(=O)CNC(=O)c2cccc(C(F)(F)F)c2)C[C@@H]1CS(=O)(=O)c1ccccc1` (racemic), in that order: 11%, 8%, 28% and 7.27.
`O=C(CNC(=O)c1cccc(C(F)(F)F)c1)N[C@H]1CC[C@@H](NC2CCC2)[C@@H](CS(=O)(=O)c2ccccc2)C1` (racemic) showed a negative logarithm of the IC50 (pIC50) in series [1] of 7.47.

For orientation: pIC50 means −log10 of the IC50, conventionally taken in molar units. Low readings indicate a high IC50, high ones a low IC50.
